Laboratory results from ChEMBL document CHEMBL4364301 (Eur J Med Chem, 2019).
Activity calls are given as the source filed them. The calls are words filed in the database; no cut-off is given here.

Key:
MCF7 [1] = assay: Antiproliferative activity against human MCF7 cells assessed as T/C value at 1 x 10^2 uM incubated for 96 hrs by propidium iodide based 2D monolayer assay; assay type: functional
MCF7 [2] = assay: Antiproliferative activity against human MCF7 cells assessed as reduction in cell growth incubated for 96 hrs by propidium iodide based 2D monolayer assay; assay type: functional; conditions: MCF7, 96 h
[3] = Toxicity in NMRI mouse xenografted with human 22Rv1 cells assessed as body weight loss at 100 mg/kg, ip administered for 16 days and measured on day 40; assay type: organism-based; conditions: in vivo, 384 h
Procedure, shortened: (§1)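 Male NMRI nu/nu 22Rv1-xenograft mice were dosed i.p. at 100 mg/kg/day for 16–18 daily doses in 10% EtOH, 10% Cremophor EL, 5% dextrose vehicle. Body weight was recorded to assess tolerance, and adjusted survival and group median body weight loss were reported.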

CWR22R [4] = assay: Antitumor activity against human 22Rv1 cells xenografted in NMRI mouse assessed as reduction of tumor volume at 100 mg/kg, ip administered for 16 days and measured on day 20; assay type: functional, organism-based
Procedure, shortened: (§2)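 Male NMRI nu/nu mice carried hind-flank 22Rv1 implants and were randomised at 80–200 mm³ tumour volume. Compound was given i.p. at 100 mg/kg/day as 16–18 daily doses in 10% EtOH, 10% Cremophor EL, 5% dextrose; vehicle controls were treated likewise. Tumours were measured by two-dimensional caliper twice weekly and reported as relative tumour volume. T/C was taken from group medians; doubling and quadrupling times were derived from tumour volume.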

CWR22R [5] = assay: Antitumor activity against human 22Rv1 cells xenografted in NMRI mouse assessed as reduction of tumor volume at 100 mg/kg, ip administered for 16 days and measured on day 10; assay type: functional, organism-based; procedure, shortened: as §2
CWR22R [6] = assay: Antitumor activity against human 22Rv1 cells xenografted in NMRI mouse assessed as inhibition of tumor growth by measuring T/C value at 100 mg/kg, ip administered for 16 days and measured on day 14; assay type: functional; procedure, shortened: as §2
[7] = Toxicity in NMRI mouse xenografted with human 22Rv1 cells assessed as survival rate at 100 mg/kg, ip administered for 16 days and measured on day 40; assay type: organism-based; conditions: in vivo; procedure, shortened: as §1
[8] = Toxicity in ip dosed NMRI nu/nu mouse assessed as maximum tolerated dose; assay type: organism-based; conditions: in vivo
CWR22R [9] = assay: Antitumor activity against human 22Rv1 cells xenografted in NMRI mouse assessed as tumor volume doubling time at 100 mg/kg, ip administered for 16 days (reference value: 2.7 day); assay type: functional; procedure, shortened: as §2
CWR22R [10] = assay: Antitumor activity against human 22Rv1 cells xenografted in NMRI mouse assessed as tumor volume quadrupling time at 100 mg/kg, ip administered for 16 days (reference value: 6.2 day); assay type: functional; procedure, shortened: as §2
Androgen receptor = target: T1, Androgen receptor (Rattus norvegicus, UniProt P15207); assay: Antagonist activity at GAL4-DBD fused rat androgen receptor expressed in UAS-bla 293 cells assessed as reduction in R1881-induced activation incubated for 16 hrs followed by fluorescence substrate addition and measured after 2 hrs by beta lactamase reporter gene assay; assay type: cell-based
T1 sequence (P15207 whole entry): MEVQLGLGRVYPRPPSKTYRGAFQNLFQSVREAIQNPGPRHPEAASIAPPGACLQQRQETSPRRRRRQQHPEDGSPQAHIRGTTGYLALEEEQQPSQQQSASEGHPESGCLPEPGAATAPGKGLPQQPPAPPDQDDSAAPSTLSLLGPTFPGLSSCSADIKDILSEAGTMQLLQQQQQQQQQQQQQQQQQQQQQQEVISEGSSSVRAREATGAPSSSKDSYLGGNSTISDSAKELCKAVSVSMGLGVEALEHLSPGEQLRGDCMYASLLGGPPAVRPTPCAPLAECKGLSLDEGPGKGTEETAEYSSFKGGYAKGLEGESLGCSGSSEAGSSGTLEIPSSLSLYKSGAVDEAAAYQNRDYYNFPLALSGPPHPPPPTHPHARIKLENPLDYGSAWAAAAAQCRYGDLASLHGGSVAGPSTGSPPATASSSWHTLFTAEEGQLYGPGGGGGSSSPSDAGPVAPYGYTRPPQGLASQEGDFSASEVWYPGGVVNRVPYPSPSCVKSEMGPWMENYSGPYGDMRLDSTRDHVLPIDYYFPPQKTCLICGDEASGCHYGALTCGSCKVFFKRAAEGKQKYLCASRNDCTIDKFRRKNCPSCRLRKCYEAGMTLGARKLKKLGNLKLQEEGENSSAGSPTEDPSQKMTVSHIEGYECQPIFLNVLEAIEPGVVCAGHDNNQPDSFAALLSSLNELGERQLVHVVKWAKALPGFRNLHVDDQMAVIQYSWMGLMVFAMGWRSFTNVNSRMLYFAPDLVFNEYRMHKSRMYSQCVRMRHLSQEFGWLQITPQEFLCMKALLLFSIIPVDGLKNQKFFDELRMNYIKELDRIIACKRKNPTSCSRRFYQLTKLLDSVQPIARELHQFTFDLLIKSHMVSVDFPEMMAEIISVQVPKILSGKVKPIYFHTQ

Row | Structure (SMILES) | T/C (MCF7 [1]) | IC50 (MCF7 [2]) | IC70 (MCF7 [2]) | IC50 (Androgen receptor) | also measured
1 | CC(O)(CSc1cc(C(F)(F)F)cc(C(F)(F)F)c1)C(=O)Nc1cccc(C(F)(F)C(F)(F)F)c1 (racemic) | 5% | 8.52 µM | 10.8 µM |  | 
2 | CC(O)(COc1ccc(C(F)(F)C(F)(F)F)cc1)C(=O)Nc1cc(C(F)(F)F)cc(C(F)(F)F)c1 (racemic) | 3% | 4.01 µM | 6.15 µM |  | 
3 | CC(O)(COc1ccc(S(F)(F)(F)(F)F)cc1)C(=O)Nc1cc(C(F)(F)F)cc(C(F)(F)F)c1 (racemic) |  |  |  |  | Activity [3]: Non-Toxic; Activity (CWR22R [4]): Active; Activity (CWR22R [5]): Active; T/C (CWR22R [6]): 43.9%; survival at 384 h [7]: 100%; MTD [8]: 100 mg/kg; Time (CWR22R [9]): 6.7 days; Time (CWR22R [10]): 14.3 days
4 | CC(O)(COc1cccc(S(F)(F)(F)(F)F)c1)C(=O)Nc1ccc([N+](=O)[O-])c(C(F)(F)F)c1 (racemic) |  |  |  | 0.54 µM | 
5 | CC(O)(COc1ccccc1C(F)(F)F)C(=O)Nc1ccc(S(F)(F)(F)(F)F)cc1 (racemic) |  |  |  | 1.81 µM | 
